From the array DNA melting data of Ke et al. (doi:10.1101/2024.01.08.574731)

How the values were obtained:
[1] = melting temperature; fluorescence melt of hairpins on a sequencing array, two-state fit, raised by 9.35 °C to match UV melts; details: sodium 0.088 M
Procedure, shortened: (§1)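 Bootstrapped two-state fits yielded melting temperature and folding enthalpy for library hairpins. Cy3 fluorescence, with annealed Cy3 and quencher oligos, was imaged on a sequenced MiSeq flow cell in 50 mM Na-HEPES pH 8.0, 25 mM NaCl in 2.5 °C steps up to 60 °C, and normalised to pre-quench Cy3 and to control constructs. Four replicates were combined by inverse variance, and fitted temperatures were raised by 9.35 °C to match UV melts.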

[2] = folding enthalpy; higher = less favourable; fluorescence melt of hairpins on a sequencing array, two-state fit; details: sodium 0.088 M
Procedure, shortened: as §1

| Sequence | Tm [1] | folding enthalpy [2] |
| --- | --- | --- |
| GACTCCGAAAGGAACGTC ((((((....)))..))) | 36 °C | -15.2 kcal/mol |
| GATCTGTTCCAGATC ((((((...)))))) | 50.7 °C | -30.4 kcal/mol |
| GCAATGACGAAAGTCTGC (((..(((....)))))) | 42 °C | -19.4 kcal/mol |
| GAGTGCGCGAAAGCGCTC (((..(((....)))))) | 32 °C | -5.97 kcal/mol |
| GTTAGGCGAAAGCCAAC (((.(((....)))))) | 50.7 °C | -12.7 kcal/mol |
| GCCTGGCGAAAGCCCGGC (((.(((....))).))) | 59.4 °C | -35.3 kcal/mol |
| GCCGTCGGAAACGATGGC (((.(((....))).))) | 65.5 °C | -41.1 kcal/mol |
| GGGTTACGAAAGTACCC (((.(((....)))))) | 54.3 °C | -31.5 kcal/mol |
| GATCACCAGTGTGATC ((((((....)))))) | 53.3 °C | -47.5 kcal/mol |
| GGATTCGAAAGAATCTCC ((((((....)))..))) | 43.8 °C | -14.2 kcal/mol |
| GCCACCGGAAACGGTGAC (.(((((....))))).) | 48.8 °C | -14 kcal/mol |
| GAATAAGCGAAAGCTTTC (((..(((....)))))) | 25.7 °C | -9.51 kcal/mol |
| GATCGCTCGCGCGATC ((((((....)))))) | 67.4 °C | -31.7 kcal/mol |
| GCCGGGCGAAAGCTCTGC ((.(.((....)).).)) | 41.4 °C | -18.5 kcal/mol |
| GGATTCGAAAGAAGATCC ((((((....)))..))) | 28.1 °C | -12.2 kcal/mol |
| GCGAAATTCGC ((((...)))) | 43.1 °C | -18.2 kcal/mol |
| GGTGAACGAAAGTTTACC (((.(((....))).))) | 51.8 °C | -45.2 kcal/mol |
| GGCTAGTCGAAAGACGCC (((..(((....)))))) | 52.3 °C | -19.9 kcal/mol |
| GATCGTTCCACGATC ((((((...)))))) | 59.6 °C | -40.1 kcal/mol |
| GCTCGGCGAAAGCCTTGC ((..(((....)))..)) | 50.2 °C | -11.4 kcal/mol |
| GATCATCGGCATGATC ((((((....)))))) | 44.7 °C | -32 kcal/mol |
| GCCCTCGAAAGAGTAGGC ((((((....)))..))) | 49 °C | -29.5 kcal/mol |
| GCTTGGGGAAACTCAGGC ((.((.(....).)).)) | 36.6 °C | -18.2 kcal/mol |

| Sequence | Tm [1] | folding enthalpy [2] |
| --- | --- | --- |
| GGCCAGGCGAAAGCCGCC (((..(((....)))))) | 58.4 °C | -13.9 kcal/mol |
| GTCAGACGAAAGTCCGAC (((.(((....))).))) | 48.6 °C | -26.5 kcal/mol |
| GCAAAGCGAAAGCTACGC ((..(((....)))..)) | 40.8 °C | -11 kcal/mol |
| GGCATCGAAAGATACGCC ((((((....)))..))) | 42.3 °C | -24.3 kcal/mol |
| CGGTGCGGAAACGCTCCG (((.(((....))).))) | 62 °C | -34.8 kcal/mol |
| CAGGTGAAAACCTG (((((....))))) | 53 °C | -24.5 kcal/mol |
| GCAGGGCGAAAGCCCCGC ((.((((....)))).)) | 62.8 °C | -14.5 kcal/mol |
| GTTGTCCGAAAGGAAAAC (((.(((....))).))) | 44.9 °C | -26.9 kcal/mol |
| GGGATGCGAAAGCACCCC (((.(((....))).))) | 61.4 °C | -27.7 kcal/mol |
| GGTGACGAAAGTCTGACC ((((((....)))..))) | 39.7 °C | -15.6 kcal/mol |
| GCGAGGGTTCGC ((((....)))) | 49.3 °C | -15.7 kcal/mol |
| GCTGGGAAACCAGC (((((....))))) | 65.4 °C | -29.9 kcal/mol |
| GGATCGGGAAACTGGTCC (((.(.(....).).))) | 39.2 °C | -30.4 kcal/mol |
| GCATCACGAAAGTGTTGC (((.(((....))).))) | 55 °C | -44 kcal/mol |
| GTGACCGAAAGGTCCCAC ((((((....)))..))) | 35.9 °C | -8.57 kcal/mol |
| GCTCTGGAAACAGAGC ((((((....)))))) | 62.2 °C | -37.3 kcal/mol |
| GCGAACGGAAACATTCGC (((((.(....).))))) | 48.2 °C | -32.7 kcal/mol |
| GGACGCGAAAGCGGATCC ((((((....)))..))) | 47.5 °C | -12.3 kcal/mol |
| GATCGAGCATTCGATC ((((((....)))))) | 58.2 °C | -42.6 kcal/mol |
| GGTGGGTCGAAAGACACC (((..(((....)))))) | 50.9 °C | -12.4 kcal/mol |
| GCTAGGGGAAACCCTAAC (.(((((....))))).) | 32.1 °C | -13.4 kcal/mol |
| GAGCCCGGAAACGGGCCC (.(((((....))))).) | 49.7 °C | -7.26 kcal/mol |
| GATGGCACGAAAGTGATC (((..(((....)))))) | 27.2 °C | -12.9 kcal/mol |

| Sequence | Tm [1] | folding enthalpy [2] |
| --- | --- | --- |
| GTGCCAGGAAACTGGTGC (..((((....))))..) | 48 °C | -26.2 kcal/mol |
| ACAGGGAAACCTGT (((((....))))) | 48.3 °C | -18.8 kcal/mol |
| GCCTAGGGAAACTTAGGC (((((.(....).))))) | 47.5 °C | -31.6 kcal/mol |
| GACCTAGGAAACCAGGTC (((((.(....).))))) | 45 °C | -35.3 kcal/mol |
| GACTCTGGAAACAGAATC ((.((((....)))).)) | 28.5 °C | -22.3 kcal/mol |
| GGTTACGGAAACGTGACC (((.(((....))).))) | 53.4 °C | -36.4 kcal/mol |
| GGGCCCGAAAGGGAGCCC ((((((....)))..))) | 62.3 °C | -23.8 kcal/mol |
| GGTTTGCGAAAGCAGACC (((.(((....))).))) | 59.5 °C | -34.8 kcal/mol |
| GCATTGCGAAAGCACGGC ((..(((....)))..)) | 40 °C | -16.6 kcal/mol |
| CGCGCGGAAACGCCGCG ((((((....))).))) | 69.2 °C | -20 kcal/mol |
| GCGTTTGCACGC ((((....)))) | 54.3 °C | -19.1 kcal/mol |
| GGAATATCGAAAGATTCC (((..(((....)))))) | 33.3 °C | -20 kcal/mol |
| CGTTTCGGAAACGACACG (((.(((....))).))) | 44.8 °C | -29.6 kcal/mol |
| CGGCAACGGAAACGTCCG (((..(((....)))))) | 39.2 °C | -13 kcal/mol |
| GATCAGCGGTCTGATC ((((((....)))))) | 49.9 °C | -32.1 kcal/mol |
| GTAACGTCGAAAGACTAC (((..(((....)))))) | 28.7 °C | -11.2 kcal/mol |
| GCGGAGCGAAAGCCCAGC ((.(.((....)).).)) | 42.5 °C | -12.1 kcal/mol |
| GACTTGGGAAACCAAGCC (.(((((....))))).) | 41.8 °C | -19.1 kcal/mol |
| GATCTATTCTAGATC ((((((...)))))) | 41.3 °C | -27.6 kcal/mol |
| GATCCTGGAAACAGGATC (((((((....))))))) | 61.7 °C | -44.4 kcal/mol |
| GTCATGCCGAAAGGCGAC (((..(((....)))))) | 41.3 °C | -12.3 kcal/mol |
| GTTTTTTCGAAAGAAAAC (((..(((....)))))) | 32.1 °C | -19.7 kcal/mol |
| GTGTATGGAAACATATAC ((.((((....)))).)) | 37.8 °C | -37 kcal/mol |
